Converted amounts (≈) assume the structure as drawn. The source made the active and inactive calls. The calls are words filed in the database; no cut-off is given here.
Experiments:
Escherichia coli [1] = test: Antibacterial activity against Escherichia coli ATTC 25922 after 16 to 18 hrs by serial dilution method; format: functional
Method in brief: (§1)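 Serial drug dilutions in Mueller-Hinton broth adjusted to pH 5.0 with phosphate buffer, inoculated with standardized bacterial suspension, incubated 16–18 h at 37 °C; MIC taken as lowest concentration without conspicuous growth.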

Staphylococcus aureus [2] = test: Antibacterial activity against Staphylococcus aureus ATTC 25923 after 16 to 18 hrs by serial dilution method; format: functional; method in brief: as §1
Pseudomonas aeruginosa [3] = test: Antibacterial activity against Pseudomonas aeruginosa ATTC 27853 at MIC after 3 to 4 days by disc diffusion method; format: functional
Method in brief: (§2)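 Agar well diffusion: seeded agar plates dried 1 h at 37 °C, wells punched and filled with test compound at MIC level in DMSO; DMSO solvent control. Plates in triplicate, kept at 37 °C for 3–4 days; zone of inhibition read.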

Mus musculus [4] = test: Analgesic activity Wistar albino mouse assessed as tail withdrawal latency time at 100 mg/kg, po administered by intragastric tube after 60 mins (reference value: 1.363 +/- 0.1297 sec); format: functional
Klebsiella pneumoniae [5] = test: Antibacterial activity against recultured Klebsiella pneumoniae after 16 to 18 hrs by serial dilution method; format: functional; method in brief: as §1
Mus musculus [6] = test: Analgesic activity Wistar albino mouse assessed as tail withdrawal latency time at 100 mg/kg, po administered by intragastric tube after 180 mins (reference value: 1.363 +/- 0.1297 sec); format: functional
Mus musculus [7] = test: Analgesic activity Wistar albino mouse assessed as tail withdrawal latency time at 100 mg/kg, po administered by intragastric tube after 120 mins (reference value: 1.363 +/- 0.1297 sec); format: functional
Talaromyces marneffei [8] = test: Antifungal activity against recultured Penicillium marneffei by serial plate dilution method; format: functional
Aspergillus fumigatus [9] = test: Antifungal activity against Aspergillus fumigatus NCIM 902 at MIC after 3 to 4 days; format: functional
Aspergillus flavus [10] = test: Antifungal activity against Aspergillus flavus NCIM 524 at MIC after 3 to 4 days; format: functional
Talaromyces marneffei [11] = test: Antifungal activity against recultured Penicillium marneffei at MIC after 3 to 4 days; format: functional
[12] = test system: Radical scavenging activity; test: Antioxidant activity of the compound assessed as DPPH radical scavenging activity at 200 ug/ml after 20 mins; format: functional
Method in brief: (§3)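 Compound dissolved in methylene dichloride at the stated concentration, mixed with 4 mL 0.1 mM methanolic DPPH, held 20 min at ambient temperature; absorbance read at 517 nm. Scavenging % = (A_DPPH − A_test)/A_DPPH × 100. Triplicate; ascorbic acid positive control.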

Staphylococcus aureus [13] = test: Antibacterial activity against Staphylococcus aureus ATTC 25923 at MIC after 3 to 4 days by disc diffusion method; format: functional; method in brief: as §2
Aspergillus flavus [14] = test: Antifungal activity against Aspergillus flavus NCIM 524 by serial plate dilution method; format: functional
[15] = test system: Trichophyton mentagrophytes; test: Antifungal activity against recultured Trichophyton mentagrophytes by serial plate dilution method; format: functional
[16] = test system: Trichophyton mentagrophytes; test: Antifungal activity against recultured Trichophyton mentagrophytes at MIC after 3 to 4 days; format: functional
[17] = test system: Radical scavenging activity; test: Antioxidant activity of the compound assessed as DPPH radical scavenging activity at 400 ug/ml after 20 mins; format: functional; method in brief: as §3
Escherichia coli [18] = test: Antibacterial activity against Escherichia coli ATTC 25922 at MIC after 3 to 4 days by disc diffusion method; format: functional; method in brief: as §2
Klebsiella pneumoniae [19] = test: Antibacterial activity against recultured Klebsiella pneumoniae at MIC after 3 to 4 days by disc diffusion method; format: functional; method in brief: as §2
[20] = test system: Radical scavenging activity; test: Antioxidant activity of the compound assessed as DPPH radical scavenging activity at 800 ug/ml after 20 mins; format: functional; method in brief: as §3
Rattus norvegicus = test: Antiinflammatory activity rat assessed as reduction of carrageenan-induced paw oedema at 100 mg/kg, po administered 30 mins before carrageenan challenge measured after 60 to 180 mins; format: functional, organism-based; design: dose 100 mg/kg
Method in brief: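 Rats randomly assigned, 100 mg/kg orally as suspension in 1% carboxymethyl cellulose, 30 min before carrageenan injected into right hind paw. Paw thickness measured with vernier callipers at 60, 120 and 180 min. Diclofenac reference; mean ± SEM, n = 6, vs vehicle control.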

Pseudomonas aeruginosa [21] = test: Antibacterial activity against Pseudomonas aeruginosa ATTC 27853 after 16 to 18 hrs by serial dilution method; format: functional; method in brief: as §1
Aspergillus fumigatus [22] = test: Antifungal activity against Aspergillus fumigatus NCIM 902 by serial plate dilution method; format: functional

Row | Compound | MIC (Escherichia coli [1]) [µM] | MIC (Staphylococcus aureus [2]) [µM] | MIC (Klebsiella pneumoniae [5]) [µM] | MIC (Talaromyces marneffei [8]) [µM] | MIC (Aspergillus flavus [14]) [µM] | MIC [15] [µM] | MIC (Pseudomonas aeruginosa [21]) [µM] | MIC (Aspergillus fumigatus [22]) [µM] | diameter of the inhibition zone (DIZ) (Pseudomonas aeruginosa [3]) [mm] | Time (Mus musculus [4]) [s] | Time (Mus musculus [6]) [s] | Time (Mus musculus [7]) [s] | diameter of the inhibition zone (DIZ) (Aspergillus fumigatus [9]) [mm] | diameter of the inhibition zone (DIZ) (Aspergillus flavus [10]) [mm] | diameter of the inhibition zone (DIZ) (Talaromyces marneffei [11]) [mm] | diameter of the inhibition zone (DIZ) (Staphylococcus aureus [13]) [mm] | diameter of the inhibition zone (DIZ) [16] [mm] | diameter of the inhibition zone (DIZ) (Escherichia coli [18]) [mm] | diameter of the inhibition zone (DIZ) (Klebsiella pneumoniae [19]) [mm] | Activity (Rattus norvegicus) | also measured
1 | COc1ccc(Br)c(-c2nnc3n2NC(c2ccc([N+](=O)[O-])cc2)S3)c1 (stereo unspecified) | 28.8 (≈ 12.5 µg/mL) | 28.8 (≈ 12.5 µg/mL) | 14.4 (≈ 6.25 µg/mL) | 14.4 (≈ 6.25 µg/mL) | 14.4 (≈ 6.25 µg/mL) | 28.8 (≈ 12.5 µg/mL) | 14.4 (≈ 6.25 µg/mL) | 14.4 (≈ 6.25 µg/mL) | 16 | 3.675 | 2.425 | 3.563 | 16 | 16 | 16 | 11 | 11 | 11 | 16 | Active | inhibition [12]: 53.2%; inhibition [17]: 72.4%; inhibition [20]: 82.7%
2 | COc1ccc(Br)c(-c2n[nH]c(=S)n2N)c1 | 20.8 (≈ 6.25 µg/mL) | 41.5 (≈ 12.5 µg/mL) | 20.8 (≈ 6.25 µg/mL) | 20.8 (≈ 6.25 µg/mL) | 20.8 (≈ 6.25 µg/mL) | 20.8 (≈ 6.25 µg/mL) | 41.5 (≈ 12.5 µg/mL) | 20.8 (≈ 6.25 µg/mL) | 11 | 3.463 | 2.338 | 3.388 | 16 | 16 | 16 | 11 | 16 | 16 | 16 | Active | inhibition [12]: 52.7%; inhibition [17]: 56.8%; inhibition [20]: 67.5%
3 | COc1ccc(Br)c(-c2nnc3sc(-c4ccc(I)cc4I)nn23)c1 | 19.6 (≈ 12.5 µg/mL) | 19.6 (≈ 12.5 µg/mL) | 19.6 (≈ 12.5 µg/mL) | 19.6 (≈ 12.5 µg/mL) | 19.6 (≈ 12.5 µg/mL) | 19.6 (≈ 12.5 µg/mL) | 19.6 (≈ 12.5 µg/mL) | 19.6 (≈ 12.5 µg/mL) | 11 | 2.038 | 2.225 | 2.088 | 11 | 11 | 11 | 11 | 11 | 11 | 11 | – | –
4 | O=C1O[C@H]([C@@H](O)CO)C(O)=C1O | – | – | – | – | – | – | – | – | – | – | – | – | – | – | – | – | – | – | – | – | inhibition [12]: 87.6%; inhibition [17]: 95%; inhibition [20]: 96%
5 | COc1ccc(Br)c(-c2nnc3n2NC(c2ccc(C)cc2)S3)c1 (stereo unspecified) | 15.5 (≈ 6.25 µg/mL) | 31 (≈ 12.5 µg/mL) | 15.5 (≈ 6.25 µg/mL) | 31 (≈ 12.5 µg/mL) | 15.5 (≈ 6.25 µg/mL) | 31 (≈ 12.5 µg/mL) | 15.5 (≈ 6.25 µg/mL) | 15.5 (≈ 6.25 µg/mL) | 16 | 2.403 | 2.438 | 2.643 | 16 | 16 | 11 | 11 | 11 | 16 | 16 | Active | –
6 | COc1ccc(Br)c(-c2nnc3sc(-c4ccc(C)cc4)nn23)c1 | 15.8 (≈ 6.32 µg/mL) | 15.8 (≈ 6.32 µg/mL) | 15.8 (≈ 6.32 µg/mL) | 31.1 (≈ 12.5 µg/mL) | 31.1 (≈ 12.5 µg/mL) | 15.8 (≈ 6.32 µg/mL) | 31.1 (≈ 12.5 µg/mL) | 31.1 (≈ 12.5 µg/mL) | 11 | 2.384 | 2.47 | 2.681 | 11 | 11 | 11 | 16 | 16 | 16 | 16 | Active | –

The next lines start with results.

Row | MIC (Escherichia coli [1]) [µM] | MIC (Staphylococcus aureus [2]) [µM] | MIC (Klebsiella pneumoniae [5]) [µM] | MIC (Talaromyces marneffei [8]) [µM] | MIC (Aspergillus flavus [14]) [µM] | MIC [15] [µM] | MIC (Pseudomonas aeruginosa [21]) [µM] | MIC (Aspergillus fumigatus [22]) [µM] | Compound | diameter of the inhibition zone (DIZ) (Pseudomonas aeruginosa [3]) [mm] | Time (Mus musculus [4]) [s] | Time (Mus musculus [6]) [s] | Time (Mus musculus [7]) [s] | diameter of the inhibition zone (DIZ) (Aspergillus fumigatus [9]) [mm] | diameter of the inhibition zone (DIZ) (Aspergillus flavus [10]) [mm] | diameter of the inhibition zone (DIZ) (Talaromyces marneffei [11]) [mm] | diameter of the inhibition zone (DIZ) (Staphylococcus aureus [13]) [mm] | diameter of the inhibition zone (DIZ) [16] [mm] | diameter of the inhibition zone (DIZ) (Escherichia coli [18]) [mm] | diameter of the inhibition zone (DIZ) (Klebsiella pneumoniae [19]) [mm] | Activity (Rattus norvegicus) | also measured
7 | 13.7 (≈ 6.25 µg/mL) | 27.4 (≈ 12.5 µg/mL) | 13.7 (≈ 6.25 µg/mL) | 13.7 (≈ 6.25 µg/mL) | 27.4 (≈ 12.5 µg/mL) | 13.7 (≈ 6.25 µg/mL) | 13.7 (≈ 6.25 µg/mL) | 13.7 (≈ 6.25 µg/mL) | COc1ccc(Br)c(-c2nnc3sc(-c4cc(Cl)cc(Cl)c4)nn23)c1 | 16 | 3.421 | 2.388 | 3.075 | 16 | 11 | 16 | 11 | 16 | 16 | 16 | Active | inhibition [12]: 49.8%; inhibition [17]: 54.3%; inhibition [20]: 66.8%
8 | 14.9 (≈ 6.25 µg/mL) | 29.8 (≈ 12.5 µg/mL) | 29.8 (≈ 12.5 µg/mL) | 29.9 (≈ 12.5 µg/mL) | 14.9 (≈ 6.25 µg/mL) | 14.9 (≈ 6.25 µg/mL) | 29.8 (≈ 12.5 µg/mL) | 14.9 (≈ 6.25 µg/mL) | COc1ccc(Br)c(-c2nnc3n2NC(c2ccccc2OC)S3)c1 (stereo unspecified) | 11 | 2.387 | 2.501 | 2.652 | 16 | 16 | 11 | 11 | 16 | 16 | 11 | Active | –
9 | 13.9 (≈ 6.25 µg/mL) | 27.8 (≈ 12.5 µg/mL) | 13.9 (≈ 6.25 µg/mL) | 13.9 (≈ 6.25 µg/mL) | 27.8 (≈ 12.5 µg/mL) | 27.8 (≈ 12.5 µg/mL) | 13.9 (≈ 6.25 µg/mL) | 27.8 (≈ 12.5 µg/mL) | COc1ccc(C2Nn3c(nnc3-c3cc(OC)ccc3Br)S2)c(OC)c1 (stereo unspecified) | 16 | 2.39 | 2.492 | 2.642 | 11 | 11 | 16 | 11 | 11 | 16 | 16 | Active | –
10 | 15 (≈ 6.25 µg/mL) | 15 (≈ 6.25 µg/mL) | 15 (≈ 6.25 µg/mL) | 29.9 (≈ 12.5 µg/mL) | 29.9 (≈ 12.5 µg/mL) | 15 (≈ 6.25 µg/mL) | 15 (≈ 6.25 µg/mL) | 15 (≈ 6.25 µg/mL) | COc1ccc(-c2nn3c(-c4cc(OC)ccc4Br)nnc3s2)cc1 | 16 | 2.379 | 2.44 | 2.674 | 16 | 11 | 11 | 16 | 16 | 16 | 16 | Active | –
11 | 15 (≈ 6.25 µg/mL) | 29.9 (≈ 12.5 µg/mL) | 15 (≈ 6.25 µg/mL) | 29.9 (≈ 12.5 µg/mL) | 15 (≈ 6.25 µg/mL) | 15 (≈ 6.25 µg/mL) | 15 (≈ 6.25 µg/mL) | 15 (≈ 6.25 µg/mL) | COc1ccc(Br)c(-c2nnc3sc(-c4ccc(C)cc4O)nn23)c1 | 16 | 2.388 | 3.121 | 3.321 | 16 | 16 | 11 | 11 | 16 | 16 | 16 | Active | –
